“And” between values parts separate entries of the source, which are not always exact repeats. Equal entries are not always repeated. A value given as a limit tells only on which side of the number the result lay.

In experiment [1] the target is T1, Human immunodeficiency virus type 1 protease (Human immunodeficiency virus 1, UniProt Q72874). In words: Inhibition of HIV-1 protease in 10% fetal calf serum(FCS). In outline:
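COS A6 cells, which constitutively release viral capsids, were exposed to inhibitor in Dulbecco's PBS for 15 min. An equal volume of medium with 10% FCS plus inhibitor was then added and incubation continued for 3.75 h. Capsids were isolated from the supernatant, and polyprotein processing was scored as p24 by ELISA.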

Experiment [2] addresses T2, Pol polyprotein (Human immunodeficiency virus 2, UniProt P88142). In words: ChEBML_159124. An excerpt: (§1) Inhibition of HIV-2 protease in 5%DMSO
The target of experiment [3] is T1, Human immunodeficiency virus type 1 protease. The experiment in a line: (§2) Inhibitory concentration against HIV-1 protease in the absence of DMSO. In outline:
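The water-soluble dipotassium salt was tested against aspartyl proteases with no DMSO present, and IC50 values were determined.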

Experiment [4] concerns HIV-2 protease. In words: ChEBML_158058. An excerpt:
In vitro Inhibitory activity against HIV-2 protease in the presence of 5%DMSO

The target in experiment [5] is T1, Human immunodeficiency virus type 1 protease. The experiment in a line: Inhibition of HIV-1 protease in 5%DMSO. In outline:
(§3)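 Purified recombinant HIV PR activity was followed by cleavage of a decapeptide substrate. Incubation was 30–45 min at 37 °C, and hydrolysis products were quantified by HPLC.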

Experiment [6] has the same target. The experiment in a line: Binding affinity against HIV-1 protease. In outline: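 Purified recombinant HIV-1 protease (6 × 10^-4 mg/mL) preincubated 1 min with inhibitor in 50 mM sodium acetate pH 5.5, 1 mM DTT, 1 mM EDTA, 1 M NaCl. Decapeptide substrate then added, 30–45 min at 37 °C. Activity read by HPLC quantitation of hydrolysis products. Inhibition plotted as a Dixon plot at several substrate concentrations.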

Experiment [7] concerns HIV-2 protease. In words: Inhibitory concentration against HIV-2 protease. In outline:
as §3

Experiment [8] relates to HIV-1 protease. The experiment in a line: Inhibitory concentration against HIV-1 protease. In outline: as §3
Experiment [9] concerns the target T2, Pol polyprotein. Described as §1. In outline:
as §3

The target of experiment [10] is HIV-2 protease (Human immunodeficiency virus 2). The experiment in a line: Inhibitory concentration against HIV-2 protease in the absence of DMSO.
Experiment [11] shares this target. The experiment in a line: In vitro Inhibitory activity against HIV-2 protease in the presence of 5%DMSO.
The target in experiment [12] is T1, Human immunodeficiency virus type 1 protease. The experiment in a line: ChEBML_79800.
Text: as §2

T2 sequence (P88142 whole entry): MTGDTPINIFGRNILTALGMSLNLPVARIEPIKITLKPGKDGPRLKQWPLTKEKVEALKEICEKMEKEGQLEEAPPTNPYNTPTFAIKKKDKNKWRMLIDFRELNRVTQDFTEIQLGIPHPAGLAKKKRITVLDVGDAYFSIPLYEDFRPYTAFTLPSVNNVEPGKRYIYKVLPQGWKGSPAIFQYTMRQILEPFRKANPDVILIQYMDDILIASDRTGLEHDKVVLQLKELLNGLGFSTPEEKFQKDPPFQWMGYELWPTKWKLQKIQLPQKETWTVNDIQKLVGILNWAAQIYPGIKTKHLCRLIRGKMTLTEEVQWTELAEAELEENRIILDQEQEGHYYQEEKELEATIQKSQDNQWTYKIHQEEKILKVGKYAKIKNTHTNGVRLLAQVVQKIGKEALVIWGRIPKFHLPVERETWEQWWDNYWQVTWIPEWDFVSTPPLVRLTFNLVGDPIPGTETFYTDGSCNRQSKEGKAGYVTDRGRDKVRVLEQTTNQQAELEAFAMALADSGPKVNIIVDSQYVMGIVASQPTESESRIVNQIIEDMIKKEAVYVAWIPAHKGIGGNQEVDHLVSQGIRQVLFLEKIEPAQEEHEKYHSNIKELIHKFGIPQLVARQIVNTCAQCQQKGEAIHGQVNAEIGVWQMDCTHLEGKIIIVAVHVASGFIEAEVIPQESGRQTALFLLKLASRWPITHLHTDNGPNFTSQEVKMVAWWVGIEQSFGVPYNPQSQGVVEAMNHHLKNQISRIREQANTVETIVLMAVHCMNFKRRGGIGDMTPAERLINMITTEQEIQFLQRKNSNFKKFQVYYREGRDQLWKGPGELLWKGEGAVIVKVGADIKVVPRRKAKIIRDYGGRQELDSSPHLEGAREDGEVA

By IC50 is commonly meant the concentration needed to halve the response being measured. What is called Ki is a measure of affinity in units of concentration, obtained from inhibition or displacement. Consider `CC1=C(CCC(=O)O)/C2=C/c3c(CCC(=O)O)c(C)c4[n]3[Cu][n]3/c(c(C)c(C(COC(=O)C5=CC5)OC(=O)C5=CC5)/c3=C/C3=NC(=C\4)/C(C(COC(=O)C4=CC4)OC(=O)C4=CC4)=C3C)=C\C1=N2` (stereo not drawn), for which the concentration for half-maximal inhibition (IC50) in experiment [1] was > 70000 nM; in experiment [2] it was 2200 nM; in [3], 725 nM; in experiment [4] it was 470 nM; in experiment [5], 975 nM. The affinity in experiment [6] corresponds to a Ki of 140 nM.
In the case of `CC1=C(CCC(=O)O)c2cc3nc(cc4[nH]c(cc5[nH]c(cc1n2)c(C)c5C(COC(=O)C1=CC1)OC(=O)C1=CC1)c(C)c4C(COC(=O)C1=CC1)OC(=O)C1=CC1)C(C)=C3CCC(=O)O` (stereo not drawn), the IC50 in experiment [1] was 25000 nM and > 150000 nM; in experiment [2], 700 nM; in experiment [7], 230 nM; in experiment [8] it was 50 nM; in experiment [5] it was 185 nM; in [9] it was 700 nM.
On to `CC1=C(CCC(=O)O)/C2=C/c3c(CCC(=O)O)c(C)c4[n]3[Mn][n]3/c(c(C)c(C(COC(=O)C5=CC5)OC(=O)C5=CC5)/c3=C/C3=NC(=C\4)/C(C(COC(=O)C4=CC4)OC(=O)C4C=C4)=C3C)=C\C1=N2` (stereo not drawn), for which the half-inhibitory concentration (IC50) was determined as 65000 nM in experiment [1]; 100 nM in experiment [3]; 400 nM in experiment [5]; 700 nM in experiment [10]; 1200 nM in [11]. Further, in [6], the Ki stood at 85 nM.
Take `CC1=C(CCC(=O)O)c2cc3nc(cc4[nH]c(cc5[nH]c(cc1n2)c(C)c5C(COC(=O)C1=CCC1)OC(=O)C1=CCC1)c(C)c4C(COC(=O)C1=CCC1)OC(=O)C1=CCC1)C(C)=C3CCC(=O)O` (stereo not drawn): the IC50 in [1] came to 10000 nM; in experiment [4], 550 nM.
With `CC1=C(CCC(=O)O)/C2=C/c3c(CCC(=O)O)c(C)c4[n]3[Co][n]3/c(c(C)c(C(COC(=O)C5=CC5)OC(=O)C5=CC5)/c3=C/C3=NC(=C\4)/C(C(COC(=O)C4=CC4)OC(=O)C4=CC4)=C3C)=C\C1=N2` (stereo not drawn), the IC50 in experiment [12] was found to be 2250 nM; in experiment [1] it was 25000 nM; in [2], 1500 nM.

Source of the values: BindingDB's records for doi:10.1021/jm00096a020 (University of California, 1992).
